This is a sample that favours compounds with a hit; in the whole collection about 4.8% have one here.
SKKanGAS inh: inhibitors of SKKanGAS S. pyogenes growth in kanamycin (SK-promoter or general growth effect); BacTiter-Glo, 6 h; inhibition, % at 7.5 µM; hit rate 1.3% among 300,000;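 active means mean replicate score, as percent of positive control median, at least 50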;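 further: strain carries kanamycin resistance gene driven by streptokinase promoter and grows in 40 µg/ml kanamycin; loss of luminescence reflects streptokinase promoter inhibition or plain growth inhibition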
UPR XBP1 act: adaptive UPR (XBP1) activation. activation, % at 20 µM. AID 463104. CHO-XBP1 luciferase reporter, IRE1-XBP1 UPR activation, luminescence; percent of tunicamycin response, DMSO as zero. hit rate 0.33% among 330,000;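 active means versus positive control, 20 µM dose yields 30% or more activation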
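Signal: luciferase luminescence; Assay system: CHO-XBP1 luciferase reporter cells; Amount: one thousand reporter cells per well; Dosing: 20 µM single concentration, DMSO 1%; Benchmarks: high control tunicamycin 10 µg/mL final, low control DMSO vehicle only; Schedule: 6 h compound exposure at 37 °C, 5% CO2; Evaluation: percent activation relative to tunicamycin reference.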
CHOP UPR activ: activators of apoptotic arm of unfolded protein response (CHOP); CHO-CHOP luciferase reporter, UPR activation, luminescence; percent of tunicamycin response over DMSO baseline; activation, % at 10 µM; hit rate 0.34% among 330,000;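 active means at 10 µM dose, activation of 40% or more, normalized to positive control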
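System: CHO-CHOP luciferase reporter cell line | Buffer or medium: F12 medium containing 10% fetal bovine serum | Doses: One dose, 10 µM in 0.5% DMSO | Times: 6 h compound exposure at 37 °C after overnight seeding | Signal: Luciferase luminescence | Read-out: % activation vs tunicamycin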
Beta apoptosis: blocks beta cell apoptosis | hit rate 0.8% among 300,000 | AID 435005 | INS-1E cytokine-induced death, ATP luminescence, 48 h; percent of positive-control rescue, neutral wells zero | protection from apoptosis, % (test concentration not listed);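 active means Every replicate reaches about 75%, or at least half do and their mean reaches it too, limit read from the data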;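 further: higher means more ATP so stronger rescue from cytokine killing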
CSC inhib: cancer stem cell inhibition | cancer stem cell-like cells viability, luminescence | inhibition, % at 7.5 µM | hit rate 1.1% among 300,000 | AID 2717; in the data active means inhibition above about 75%; tested in HMLE shEcad cells
Mdm2-MdmX inh: disrupts the human Mdm2-MdmX interaction. O15151+Q00987. SaOS-2 split-luciferase Mdm2/MdmX complementation, luminescence. inhibition, % at 8 µM. hit rate 3% among 330,000. AID 485346;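 active means inhibition of at least 50% at 8 µM in the primary screen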
Target sequence (O15151 whole entry, looked up): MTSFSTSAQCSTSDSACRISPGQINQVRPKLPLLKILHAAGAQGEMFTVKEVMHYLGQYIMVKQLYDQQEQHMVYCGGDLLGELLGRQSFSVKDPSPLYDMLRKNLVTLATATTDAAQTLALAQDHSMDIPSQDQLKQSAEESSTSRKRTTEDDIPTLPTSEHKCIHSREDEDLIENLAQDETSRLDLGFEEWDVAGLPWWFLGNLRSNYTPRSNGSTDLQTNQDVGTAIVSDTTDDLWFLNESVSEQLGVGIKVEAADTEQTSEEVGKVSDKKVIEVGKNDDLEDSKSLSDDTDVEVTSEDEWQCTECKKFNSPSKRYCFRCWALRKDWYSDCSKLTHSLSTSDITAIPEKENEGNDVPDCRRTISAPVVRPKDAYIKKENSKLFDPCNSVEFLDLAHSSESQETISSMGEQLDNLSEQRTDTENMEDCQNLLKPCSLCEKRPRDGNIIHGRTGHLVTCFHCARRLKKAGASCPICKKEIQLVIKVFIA
Target sequence (Q00987 whole entry, looked up): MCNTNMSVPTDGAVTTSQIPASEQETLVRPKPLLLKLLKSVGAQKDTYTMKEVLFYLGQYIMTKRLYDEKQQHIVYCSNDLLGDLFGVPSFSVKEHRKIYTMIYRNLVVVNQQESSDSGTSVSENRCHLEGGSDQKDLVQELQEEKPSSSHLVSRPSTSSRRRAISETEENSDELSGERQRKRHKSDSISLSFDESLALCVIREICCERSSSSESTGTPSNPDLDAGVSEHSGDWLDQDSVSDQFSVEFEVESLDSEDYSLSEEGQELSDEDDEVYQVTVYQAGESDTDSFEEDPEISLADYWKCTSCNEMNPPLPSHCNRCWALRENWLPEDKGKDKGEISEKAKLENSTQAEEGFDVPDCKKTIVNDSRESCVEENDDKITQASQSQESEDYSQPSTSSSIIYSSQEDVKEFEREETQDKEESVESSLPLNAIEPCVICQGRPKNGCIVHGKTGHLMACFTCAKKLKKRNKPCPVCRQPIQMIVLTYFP
Mdm2 MdmX conf: confirmation of human Mdm2/MdmX interaction inhibitors; shares compounds with Mdm2-MdmX inh; Mdm2-MdmX binding, luminescent assay; inhibition, % at 8 µM; hit rate 55% among 10,000; AID 489028; in the data active means inhibition above about 40%
Full FLuc ctr: inhibits full-length luciferase, flagging false Mdm2/MdmX hits | shares compounds with Mdm2-MdmX inh | SaOS-2 full-length luciferase counterscreen, luminescence | inhibition, % at 8 µM | hit rate 77% among 6,200 | AID 504607;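 active means mean inhibition at 8 µM reaching about 37%, which flags the compound as non-specific, limit read from the data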;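 further: p53-null SaOS-2 cells with luciferase driven by a doxycycline-inducible promoter; compound on cells about two nights before reading with doxycycline added after day one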
Hits are given with their value; 0 = inactive; - = no result given.

SMILES	SKKanGAS inh	UPR XBP1 act	CHOP UPR activ	Beta apoptosis	CSC inhib	Mdm2-MdmX inh	Mdm2 MdmX conf	Full FLuc ctr
Oc1ccc(C[C@@H]2CNCCN2CCCCC2CCCCC2)cc1	0	0	0	0	0	56.5	0	-
CC1CCCN(Cc2c(O)ccc3c(=O)c(-c4nc5ccccc5s4)c(N)oc23)C1 (stereo unspecified)	0	0	0	0	0	70	43	67
CCCNC(=O)COC(=O)c1ccccc1C(=O)c1ccc(Cl)c([N+](=O)[O-])c1	0	0	0	0	0	98	88	52
C/C(=N\NC(=O)c1cc(C2CC2)nc2ccccc12)c1ccc(O)cc1O	0	0	0	95	0	75	78	38
Cc1c(OCC(=O)NCCCN2CCOCC2)ccc2c1oc(=O)c1ccccc12	0	0	0	-	0	0	-	-
Cc1cc(C(=O)COC(=O)c2ccccc2O)c(C)n1Cc1cccs1	0	0	0	0	0	97	94	0
CC(NC(=O)CNC(=O)c1sc2ccccc2c1Cl)c1cccnc1 (stereo unspecified)	0	0	0	0	0	0	-	-
O=C(NCCC1=CCCCC1)c1cc(COc2c(F)cccc2F)on1	0	0	0	0	0	0	-	-
CC(NC(=O)c1ccccc1)c1nnc(SCC(=O)Nc2nnc(C3CC3)s2)n1C (stereo unspecified)	0	0	0	0	0	0	-	-
Cn1c(N)c(C(=O)CSc2nc3ccccc3c(=O)n2Cc2ccccc2)c(=O)n(C)c1=O	0	0	0	0	0	89	44	90
COc1ccccc1Nc1nc(NCCC(C)C)nc(N)c1[N+](=O)[O-]	0	0	0	0	0	53	41	80
CCN1CCN(Cc2ccc(NC(=O)c3ccc(C)c(/C=C/c4cnc(Nc5cc(N6CCNCC6)nc(C)n5)cn4)c3)cc2C(F)(F)F)CC1	61	0	0	0	0	88	55	37
Cc1ccc(-c2nn(-c3ccccc3)cc2/C=C(\C#N)C(=O)NCc2ccccc2)cc1	0	0	0	0	0	75.4	43.8	84.8
CCOC(=O)N1CCN(CCC(=O)Nc2cc(C)ccc2C)CC1	0	0	0	-	0	0	-	-
CC(C)C[C@H](NC(=O)c1[nH]cnc1C(=O)N[C@@H](C)c1ccccc1)C(=O)OCc1ccccc1	74.6	0	0	0	0	51.1	0	-
CCOC(=O)N1CCN(CC(O)COc2ccccc2C(C)C)CC1 (stereo unspecified)	-	0	0	0	0	0	-	-
CN1CCN(S(=O)(=O)c2cccc(C(=O)Nc3ccc(Br)cc3Br)c2)CC1	0	0	0	0	0	0	-	-
COc1ccc(NC(=O)C2CCN(S(=O)(=O)c3ccc4c(c3)NC(=O)C(C)S4)CC2)cc1 (stereo unspecified)	0	0	0	0	0	0	-	-
CC1CCN(S(=O)(=O)c2ccc(C(=O)N3CCCC3C(=O)O)cc2)CC1 (stereo unspecified)	-	0	0	0	0	0	-	-
COc1ccc(N2CC(O)=C(c3nc(-c4ccc(Br)cc4)cs3)C2=N)cc1	0	58.0	0	0	0	71.4	54.0	75.2
CCN1C(=O)[C@H]2[C@@H](c3ccc(C)cc3)N3C(=O)N(c4ccc(C(F)(F)F)cc4)C(=O)[C@@]3(Cc3ccccc3)[C@H]2C1=O	0	0	0	0	0	0	-	-
CC(=O)Oc1ccccc1C(=O)Nc1ccccc1	0	0	0	0	0	0	-	-
COc1ccc(CCn2c(N3CCN(C)CC3)nc3c2c(=O)[nH]c(=O)n3C)cc1	0	0	0	0	0	0	-	-
Cc1ccc2[nH]c(=O)c(COC(=O)c3cccs3)cc2c1	0	0	0	0	-	51	0	-
COc1ccc(NC(=O)c2cc3n(n2)C(C(F)(F)F)CC(c2ccc4c(c2)OCO4)N3)cc1OC (stereo unspecified)	-	0	0	-	0	0	-	-
SMILES	SKKanGAS inh	UPR XBP1 act	CHOP UPR activ	Beta apoptosis	CSC inhib	Mdm2-MdmX inh	Mdm2 MdmX conf	Full FLuc ctr
Cc1[nH]c2ccccc2c1/C=N/Nc1nc(N2CCCCC2)nc(N2CCCCC2)n1	0	0	0	0	0	0	-	-
COc1ccc(-c2nn(-c3ccccc3)cc2/C=C/C(=O)OCC(=O)Nc2ccccc2C#N)cc1	0	0	0	0	0	88.5	0	-
COc1cc(NC(=O)c2cccc([N+](=O)[O-])c2)ccc1NC(=O)c1cc2ccccc2o1	0	0	0	0	0	81	0	88
CCN(CC)CCN(C(=O)c1ccc2c(c1)CCCC2)c1nc2cc(OC)c(OC)cc2s1	0	0	0	0	0	53	46	37
Cc1cc2c(cc1S(=O)(=O)CCC(=O)NC1CCCCC1C)OCC(=O)N2 (stereo unspecified)	0	0	0	0	0	0	-	-
CCOC(=O)N1CCN(S(=O)(=O)c2ccc(C(=O)NNc3nc4c(C)cccc4s3)cc2)CC1	0	0	0	0	-	53	41	47
CCOc1cccc(C(=O)Nc2ccc(NC(=O)c3cc4ccccc4o3)c(OC)c2)c1	0	0	0	0	0	0	-	-
COc1ccc(C(=O)O/N=C(\N)Cc2ccc(Cl)c(Cl)c2)cc1OC	0	0	0	0	0	101	100	0
COc1ccc(-c2cc(=O)oc3cc(OC(=O)C4CCCCC4)c(Cl)cc23)cc1	0	0	0	0	0	75	84	52
Cc1ccc(NC(=O)c2cccs2)cc1[N+](=O)[O-]	0	0	0	0	0	0	-	-
COc1ccc(NC(=O)c2cc(CC(C)C)nc3ccccc23)cc1	0	0	0	0	0	91.0	89.9	51.7
COc1cc(OC)c(NC(=O)c2csc(C)c2)cc1Cl	0	0	0	0	0	0	-	-
COc1cc2nc(SCc3ccc(C(F)(F)F)cc3)n(Cc3cccs3)c(=N)c2cc1OC	0	0	0	0	0	0	-	-
COc1ccccc1NC(=O)Nc1nc(CC(=O)Nc2cccc(F)c2)cs1	0	0	0	0	0	0	-	-
Cc1cc(Cl)ccc1NC(=S)N1CCN(C(=O)c2ccco2)CC1	0	0	0	0	0	0	-	-
CC1(C)C[C@@H](O)CC2(C1)C[C@]1(C)CC(O)[C@H]2C(C)(C)C1 (stereo partly specified)	0	0	0	-	0	0	-	-
C=CCC[C@@H](Cc1ccc(F)cc1)C(=O)OC[C@H](Cc1c[nH]c2ccccc12)NC(=O)[C@@H](CC=C)CC(=O)N[C@@H](CO)Cc1ccccc1	-	0	0	0	0	0	-	-
COc1cc(C(=O)COC(=O)c2ccncc2)cc(OC)c1OC	-	0	0	0	0	0	-	-
COc1cccc(N2CCN(CC(=O)NC(=O)NC3CCCCC3)CC2)c1	-	0	0	-	-	0	-	-
